Source: ChEMBL document CHEMBL4616694, “Selective Covalent Targeting of Mutated EGFR(T790M) with Chlorofluoroacetamide-Pyrimidines” (ACS Med Chem Lett, 2020)
pIC50: −log10 of the molar value. The source made the active and inactive calls. The rule behind the calls is not given here.

What was measured:
NCI-H292 = assay: Antiproliferative activity against human NCI-H292 cells expressing wild type EGFR assessed as reduction in cell viability measured after 72 hrs by WST assay; type: functional, cell-based; conditions: NCI-H292, 72 h
[1] = Selectivity index, ratio of IC50 for human NCI-H292 cells expressing wild type EGFR assessed as reduction in cell viability measured after 72 hrs by MTT assay to IC50 for human NCI-H1975 cells harboring EGFR L858R/T790M mutant assessed as reduction in cell viability measured after 72 hrs by MTT assay; type: functional
NCI-H1975 = assay: Antiproliferative activity against human NCI-H1975 cells harboring EGFR L858R/T790M mutant assessed as reduction in cell viability measured after 72 hrs by WST assay; type: functional, cell-based; conditions: NCI-H1975, 72 h
[2] = test system: Epidermal growth factor receptor (Homo sapiens), P00533 [L858R,T790M]; assay: Competitive binding affinity to EGFR L858R/T790M mutant in human H1975 cells assessed as fluorescent band formation at 5 uM pretreated with compound followed by subsequent addition of copper-catalyzed azide-alkyne cyclo with rhodamine azide measured after 1 hr in presence of osimertinib by in-gel fluorescence assay; type: cell-based
Summary of the method: (§1)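 H1975 cells were incubated with the alkyne CFA probe for 1 h at 37 °C. Labeled proteins were clicked to rhodamine-azide by CuAAC and resolved by in-gel fluorescence, with EGFR taken as the 175 kDa band. For competition, excess osimertinib was present. Labeling was also run across probe concentrations, including 1–10 µM.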

[3] = test system: Epidermal growth factor receptor (Homo sapiens), P00533 [L858R,T790M]; assay: Binding affinity to recombinant human EGFR L858R/T790M mutant kinase domain assessed as stability of compound-protein adduct at 2 uM pretreated with compound followed by subsequent addition of copper-catalyzed azide-alkyne cyclo with rhodamine azide measured after 24 hrs by coomassie brilliant blue staining based in-gel fluorescence assay
[4] = test system: Epidermal growth factor receptor (Homo sapiens), P00533 [L858R,T790M]; assay: Competitive binding affinity to EGFR L858R/T790M in human H1975 cells assessed as fluorescent band formation by measuring molecular weight at 5 uM pretreated with compound followed by subsequent addition of copper-catalyzed azide-alkyne cyclo with rhodamine azide measured after 1 hr by in-gel fluorescence assay; type: cell-based; summary of the method: as §1
[5] = test system: Epidermal growth factor receptor (Homo sapiens), P00533 [L858R,T790M]; assay: Binding affinity to EGFR L858R/T790M mutant expressed in human H1975 cells assessed as protein labeling at 1 uM measured after 1 hr by pull down based Western blot analysis
[6] = biological target: Epidermal growth factor receptor (Homo sapiens) (UniProt P00533); assay: Competitive binding affinity to EGFR in human H1975 cells assessed as protein labeling at 1 uM pretreated with compound followed by subsequent addition of copper-catalyzed azide-alkyne cyclo with rhodamine azide incubated for 10 hrs by in-gel fluorescence assay; type: cell-based
Summary of the method: (§2)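 H1975 cells were labeled over time with 1 µM alkyne probe, with incubations extending to 10 h. Labeled proteins were conjugated to rhodamine-azide by copper-catalyzed azide-alkyne cycloaddition and read by in-gel fluorescence.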

[7] = biological target: Epidermal growth factor receptor (Homo sapiens) (UniProt P00533); assay: Competitive binding affinity to wild type EGFR expressed in human HEK293 cells assessed as protein labeling pretreated with compound followed by subsequent addition of copper-catalyzed azide-alkyne cyclo with rhodamine azide incubated for 2 hrs by in-gel fluorescence assay; type: cell-based
[8] = biological target: Epidermal growth factor receptor (Homo sapiens) (UniProt P00533); assay: Competitive binding affinity to wild type EGFR expressed in human H292 cells assessed as protein labeling pretreated with compound followed by subsequent addition of copper-catalyzed azide-alkyne cyclo with rhodamine azide incubated for 2 hrs by in-gel fluorescence assay; type: cell-based
[9] = biological target: Epidermal growth factor receptor (Homo sapiens) (UniProt P00533); assay: Competitive binding affinity to wild type EGFR expressed in human HEK293 cells assessed as protein labeling at 1 uM pretreated with compound followed by subsequent addition of copper-catalyzed azide-alkyne cyclo with rhodamine azide by in-gel fluorescence assay; type: cell-based; conditions: TDE = time-dependent effect
[10] = biological target: Epidermal growth factor receptor (Homo sapiens) (UniProt P00533); assay: Competitive binding affinity to wild type EGFR expressed in human H292 cells assessed as protein labeling at 1 uM pretreated with compound followed by subsequent addition of copper-catalyzed azide-alkyne cyclo with rhodamine azide by in-gel fluorescence assay; type: cell-based; conditions: TDE = time-dependent effect
[11] = biological target: Epidermal growth factor receptor (Homo sapiens) (UniProt P00533); assay: Competitive binding affinity to EGFR in human H1975 cells assessed as protein labeling at 1 uM pretreated with compound followed by subsequent addition of copper-catalyzed azide-alkyne cyclo with rhodamine azide by in-gel fluorescence assay; type: cell-based; conditions: TDE = time-dependent effect; summary of the method: as §2
[12] = biological target: Epidermal growth factor receptor (Homo sapiens) (UniProt P00533); assay: Competitive binding affinity to wild type EGFR expressed in human H292 cells assessed as SILAC ratio at 5 uM measured after 2 hrs by MS analysis; type: cell-based
[13] = biological target: Epidermal growth factor receptor (Homo sapiens) (UniProt P00533); assay: Competitive binding affinity to EGFR in human H1975 cells assessed as protein labeling pretreated with compound followed by subsequent addition of copper-catalyzed azide-alkyne cyclo with rhodamine azide measured after 1 hr by in-gel fluorescence assay; type: cell-based; summary of the method: as §1
[14] = biological target: Epidermal growth factor receptor (Homo sapiens) (UniProt P00533); assay: Binding affinity to wild type EGFR expressed in human H292 cells assessed as protein labeling at 1 uM measured after 1 hr by pull down based Western blot analysis
[15] = test system: Epidermal growth factor receptor (Homo sapiens), P00533 [L858R,T790M]; assay: Binding affinity to recombinant human EGFR L858R/T790M mutant kinase domain assessed as rapid covalent modification at 2 uM pretreated with compound followed by subsequent addition of copper-catalyzed azide-alkyne cyclo with rhodamine azide measured after 72 hrs by coomassie brilliant blue staining based in-gel fluorescence assay
[16] = test system: Epidermal growth factor receptor (Homo sapiens), P00533 [L858R,T790M]; assay: Competitive binding affinity to EGFR L858R/T790M mutant expressed in human H1975 cells assessed as SILAC ratio at 5 uM measured after 2 hrs by MS analysis; type: cell-based
Summary of the method: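 SILAC mass spectrometry in isotopically labeled H1975 cells treated with the probe at 5 µM for 2 h at 37 °C, followed by streptavidin enrichment. Reported values are log2 median SILAC ratios (probe/DMSO or probe/probe) from triplicate MS analyses of a single enriched sample.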

[17] = Half life of compound in phosphate buffer at pH 7.4 and 37 degree C under neutral aqueous condition in presence of excess glutathione; type: physicochemical; conditions: phosphate buffer with excess glutathione
Summary of the method: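 Compound was incubated with excess glutathione under neutral aqueous conditions (pH 7.4, 37 °C), and half-reaction time was determined from the time course.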

[18] = test system: Epidermal growth factor receptor (Homo sapiens), P00533 [L858R,T790M]; assay: Irreversible inhibition of EGFR L858R/T790M mutant in human H1975 cells assessed as reduction in autophosphorylation at Y1068 residue at 10 nM measured after 8 hrs post compound washout by Western blot analysis; type: cell-based
Summary of the method: (§3)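 H1975 cells were treated at 10 nM, and EGFR Y1068 autophosphorylation was assessed by western blot. For irreversibility, compound was washed out of the culture medium and phospho-EGFR was examined for at least 8 h afterwards.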

[19] = test system: Epidermal growth factor receptor (Homo sapiens), P00533 [L858R,T790M]; assay: Binding affinity to recombinant human EGFR L858R/T790M mutant kinase domain assessed as fluorescent band formation at 2 uM pretreated with compound followed by subsequent addition of copper-catalyzed azide-alkyne cyclo with rhodamine azide measured after 72 hrs by coomassie brilliant blue staining based in-gel fluorescence assay
Homo sapiens = species: Homo sapiens; assay: Selectivity index, ratio of IC50 for wild type EGFR (unknown origin) to IC50 for human EGFR L858R/T790M mutant expressed in baculovirus infected insect cells
[20] = Cmax in BALB/c mouse at 25 mg/kg, po administered as single dose measured at 2 hrs; type: ADME, organism-based; set-up: dose 25 mg/kg, route oral; conditions: in vivo
Summary of the method: (§4)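 Mice received a single oral dose of 25 mg/kg. Plasma compound levels were followed over time, giving peak concentration with its time and mean residence time.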

[21] = Mean residence time in BALB/c mouse at 25 mg/kg, po administered as single dose measured at 2 hrs; type: ADME, organism-based; conditions: in vivo; summary of the method: as §4
[22] = test system: Epidermal growth factor receptor (Homo sapiens), P00533 [L858R,T790M]; assay: Binding affinity to recombinant human EGFR L858R/T790M mutant kinase domain expressed in baculovirus infected insect cells assessed as covalent bond formation between protein Cys797 residue-compound by LC-MS/MS analysis
[23] = test system: Epidermal growth factor receptor (Homo sapiens), P00533 [L858R,T790M]; assay: Inhibition of EGFR L858R/T790M mutant in human H1975 cells assessed as reduction in autophosphorylation at Y1068 residue at 10 nM by Western blot analysis; type: cell-based; summary of the method: as §3
[24] = test system: Epidermal growth factor receptor (Homo sapiens), P00533 [L858R,T790M]; assay: Binding affinity to recombinant human EGFR L858R/T790M mutant kinase domain assessed as compound-protein adduct formation at 2 uM pretreated with compound followed by subsequent addition of copper-catalyzed azide-alkyne cyclo with rhodamine azide measured after 72 hrs by coomassie brilliant blue staining based in-gel fluorescence assay

COc1cc(N(C)CCN(C)C)c(NC(=O)[C@H](C)NC(=O)C(F)Cl)cc1Nc1ncc(Cl)c(-c2c[nH]c3ccccc23)n1 (some centres undefined)
pIC50 (NCI-H292): 6.15 | Ratio IC50 [1]: 22.9 | pIC50 (NCI-H1975): 7.51

C#CCCN(C)CCN(C)c1cc(OC)c(Nc2ncc(C(F)(F)F)c(-c3c[nH]c4ccccc34)n2)cc1NC(=O)[C@H](C)NC(=O)C(F)Cl (some centres undefined)
Activity [2]: inactive | Activity [3]: Active | Activity [4]: 175 kDa | Activity [5]: Active | Activity [6]: Active | Activity [7]: Dose-dependent effect | Activity [8]: Dose-dependent effect | Activity [9]: Tde | pIC50 (NCI-H1975): 7.29 | Activity [10]: Tde | Activity [11]: Tde | log(ratio) [12]: 3.2 | Activity [13]: Dose-dependent effect | Activity [14]: Active

COc1cc(N(C)CCN(C)C)c(NC(=O)C(F)Cl)cc1Nc1ncc(Cl)c(-c2c[nH]c3ccccc23)n1 (centres undefined)
pIC50 (NCI-H1975): 7.30

C#CCCN(C)CCN(C)c1cc(OC)c(Nc2nccc(-c3cn(C)c4ccccc34)n2)cc1NC(=O)C=C
Activity [15]: Active | Activity [5]: Active | pIC50 (NCI-H1975): 7.14 | Activity [11]: Tde | Activity [13]: Dose-dependent effect | Activity [14]: Active | log(ratio) [16]: -0.059

CNC(=O)[C@H](CSC(F)C(=O)N[C@@H](C)C(=O)Nc1cc(Nc2ncc(C(F)(F)F)c(-c3c[nH]c4ccccc34)n2)c(OC)cc1N(C)CCN(C)C)NC(C)=O (some centres undefined)
half-life [17]: 11.2 h

COc1cc(N(C)CCN(C)C)c(NC(=O)[C@@H]2CCCN2C(=O)C(F)Cl)cc1Nc1ncc(Cl)c(-c2c[nH]c3ccccc23)n1 (some centres undefined)
pIC50 (NCI-H1975): 7.25

COc1cc(N(C)CCN(C)C)c(NC(=O)[C@H](C)NC(C)=O)cc1Nc1ncc(C(F)(F)F)c(-c2c[nH]c3ccccc23)n1
pIC50 (NCI-H292): 5.44 | Ratio IC50 [1]: 7.8 | pIC50 (NCI-H1975): 6.34

COc1cc(N(C)CCN(C)C)c(NC(=O)[C@@H]2C[C@@H](O)CN2C(=O)C(F)Cl)cc1Nc1ncc(Cl)c(-c2c[nH]c3ccccc23)n1 (some centres undefined)
pIC50 (NCI-H1975): 6.82

COc1cc(N(C)CCN(C)C)c(NC(=O)[C@@H](C)NC(=O)C(F)Cl)cc1Nc1ncc(Cl)c(-c2c[nH]c3ccccc23)n1 (some centres undefined)
pIC50 (NCI-H1975): 6.36

COc1cc(N(C)CCN(C)C)c(NC(=O)[C@H](C)NC(=O)C(F)Cl)cc1Nc1ncc(C(F)(F)F)c(-c2c[nH]c3ccccc23)n1 (some centres undefined)
inhibition [18]: Active | Activity [19]: Active | pIC50 (NCI-H292): 5.86 | Ratio IC50 (Homo sapiens): 44.7 | Ratio IC50 [1]: 91.3 | Cmax [20]: 0.51 µM | MRT [21]: 8.9 h | pIC50 (NCI-H1975): 7.82 | half-life [17]: 49.4 h | Activity [22]: Active | inhibition [23]: Active | Activity [24]: Active

COc1cc(N(C)CCN(C)C)c(NC(=O)[C@H](CO)NC(=O)C(F)Cl)cc1Nc1ncc(Cl)c(-c2c[nH]c3ccccc23)n1 (some centres undefined)
pIC50 (NCI-H1975): 6.49

COc1cc(N(C)CCN(C)C)c(NC(=O)[C@@H]2CCN2C(=O)C(F)Cl)cc1Nc1ncc(Cl)c(-c2c[nH]c3ccccc23)n1 (some centres undefined)
pIC50 (NCI-H1975): 6.42

COc1cc(N(C)CCN(C)C)c(NC(=O)[C@H](CC(C)C)NC(=O)C(F)Cl)cc1Nc1ncc(Cl)c(-c2c[nH]c3ccccc23)n1 (some centres undefined)
pIC50 (NCI-H1975): 7.28

COc1cc(N(C)CCN(C)C)c(NC(=O)CNC(=O)C(F)Cl)cc1Nc1ncc(Cl)c(-c2c[nH]c3ccccc23)n1 (centres undefined)
pIC50 (NCI-H1975): 6.89

COc1cc(N(C)CCN(C)C)c(NC(=O)C(F)Cl)cc1Nc1ncc(C(F)(F)F)c(-c2c[nH]c3ccccc23)n1 (centres undefined)
pIC50 (NCI-H292): 6.24 | Ratio IC50 [1]: 17.3 | pIC50 (NCI-H1975): 7.48

C=CC(=O)Nc1cc(Nc2nccc(-c3cn(C)c4ccccc34)n2)c(OC)cc1N(C)CCN(C)C [OSIMERTINIB]
pIC50 (NCI-H292): 6.66 | Ratio IC50 [1]: […] | pIC50 (NCI-H1975): […]
